Assay results from PubChem BioAssay.
The source made the active and inactive calls.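 How the source made its calls, unless noted: active means GFP response above 150% of the DMSO level; inconclusive means fewer than 70 events counted for a yeast strain; inactive means the rest.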

What was measured:
[1] = hit retest on RPL19A-GFP reporter strain – cell-based, S. cerevisiae, flow cytometry, cherry picks, mother/daughter gates, confirmation (AID 2270;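 active means GFP response below 50% of the DMSO control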); details: 3 h, at 10 µM, stronger effect = lower value, 100 = same GFP as DMSO wells
[2] = yeast TOR pathway reporter LAP4-GFP change – cell-based, cherry picks, flow cytometry, mother/daughter gates, confirmation (AID 2271;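 active means GFP response above 150% of the DMSO control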;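 further: ratio of sample to DMSO plate mean so 100% equals DMSO level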); details: S. cerevisiae LAP4-GFP strain, 3 h, at 10 µM, stronger effect = higher value, 100 means same as DMSO control
How it was run: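 System – GFP-fusion yeast strain · Amount – 0.2 OD600 cells · Buffer or medium – SC growth medium · Dosing – single test-compound dose, 10 µM final · Schedule – 3 h treatment at 30 °C with rotation · Detection – GFP by flow cytometry · Read-out – per-gate (all, mother, daughter) GFP response vs DMSO · Benchmarks – positive rapamycin (400 ng/mL), negative DMSO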

[3] = TOR pathway reporter MEP2-GFP, retest of hits – S. cerevisiae, flow cytometry GFP, cherry picks, confirmation (AID 2272;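 active means GFP response above 150% of the DMSO control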;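 further: ratio of well signal to plate DMSO mean so 100% equals DMSO level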); details: S. cerevisiae MEP2-GFP strain, 3 h, at 10 µM, stronger effect = higher value
[4] = yeast AGP1-GFP fluorescence change, single-dose – cell-based, flow cytometry, S. cerevisiae, cherry picks, confirmation (AID 2273);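 further: median GFP channel fluorescence over the whole cell population gate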; details: S. cerevisiae AGP1-GFP strain, 3 h, at 10 µM
[5] = TOR pathway CIT2 reporter hit retest – S. cerevisiae, GFP fusion, cherry picks, mother/daughter gates, confirmation (AID 2274); details: S. cerevisiae CIT2-GFP strain, flow cytometry, 3 h, at 10 µM, stronger effect = higher value
[6] = measured here: daughter cell gate
[7] = measured here: mother cell gate
[8] = measured here: daughter cell gate response
[9] = measured here: mother cell gate response

SMILES | GFP response vs DMSO [1] | GFP response vs DMSO [1, 6] [%] | GFP response vs DMSO [1, 7] [%] | GFP response relative to DMSO [2] | GFP response relative to DMSO [2, 8] [%] | GFP response relative to DMSO [2, 9] [%] | GFP response vs DMSO [3] | GFP response, % of DMSO [4] | GFP response, % of DMSO [5] | GFP response, % of DMSO [5, 6] [%] | GFP response, % of DMSO [5, 7] [%]
CCCCOc1ccc(C(=O)N2CCN(c3ccc(N4CCOCC4)nn3)CC2)cc1 | 97.4% (inactive) | 99.1 | 94.9 | 97.9% (inactive) | 97.6 | 97.2 | 98.3% (inactive) | 97.2% (inactive) | 98.3% (inactive) | 101 | 98.5
O=C1ON=C(c2ccccc2)/C1=C\c1ccco1 | 101% (inactive) | 90.8 | 87 | 168% (active) | 143 | 165 | 124% (inactive) | 93.2% (inactive) | 82.2% (inactive) | 89.9 | 70.8
Cc1cc(C=C2C(=O)c3ccccc3C2=O)c(C)n1-c1cccc(C(=O)O)c1 | 100% (inactive) | 101 | 101 | 96.1% (inactive) | 98.2 | 95.1 | 101% (inactive) | 100% (inactive) | 112% (inactive) | 110 | 113
O=C1C2C3C=CC(CO)(O3)C2C(=O)N1c1ccc(-c2ccccc2)cc1 (centres undefined) | 109% (inactive) | 103 | 94.9 | 334% (active) | 156 | 304 | 103% (inactive) | 97.8% (inactive) | 91.5% (inactive) | 97.4 | 82.1
O=C(c1ccccc1Br)N1CCN(c2ccccc2)CC1 | 104% (inactive) | 106 | 105 | 93.8% (inactive) | 92.5 | 97.2 | 109% (inactive) | 94.3% (inactive) | 93.9% (inactive) | 94.8 | 94.4
CCn1c(=O)c(C(=O)NCCCO)c(O)c2ccccc21 | 102% (inactive) | 101 | 102 | 111% (inactive) | 111 | 112 | 114% (inactive) | 99.1% (inactive) | 106% (inactive) | 105 | 107
Cc1cc(=O)oc2cc(OC(C)C(=O)NC3CCCC3)ccc12 (centres undefined) | 102% (inactive) | 100 | 102 | 95.7% (inactive) | 94.2 | 95.2 | 101% (inactive) | 105% (inactive) | 95.9% (inactive) | 93.8 | 95.6
O=C(Sc1cccc2cccnc12)c1ccccc1Br | 96.8% (inactive) | 92.3 | 98.5 | 151% (active) | 144 | 153 | 122% (inactive) | 95.8% (inactive) | 114% (inactive) | 115 | 112
Cc1ccc(Oc2nc(-c3ccccn3)nc3ccccc23)cc1 | 98.2% (inactive) | 94.7 | 97.8 | 110% (inactive) | 107 | 110 | 103% (inactive) | 92.2% (inactive) | 91.5% (inactive) | 92 | 90.7
Cc1c(Br)c(O)c(Br)c2sc(=O)oc12 | 96.2% (inactive) | 101 | 94.2 | 125% (inactive) | 123 | 129 | 105% (inactive) | 101% (inactive) | 97.3% (inactive) | 101 | 94.4
CC(=O)c1ccc(Sc2ccccn2)c([N+](=O)[O-])c1 | 98.4% (inactive) | 99.4 | 95.8 | 99.2% (inactive) | 99.2 | 97.2 | 102% (inactive) | 93.1% (inactive) | 101% (inactive) | 103 | 99.7
CCCn1c(=O)c(C(=O)Nc2ccccc2C(=O)OC)c(O)c2ccccc21 | 101% (inactive) | 99 | 103 | 92.6% (inactive) | 94.1 | 95.2 | 97.8% (inactive) | 103% (inactive) | 93.9% (inactive) | 94.8 | 93.4
Cc1cccn2c(=O)c(/C=C(\C#N)C(=O)NC3CCS(=O)(=O)C3)c(N3CCC(C)CC3)nc12 (centres undefined) | 102% (inactive) | 101 | 102 | 96.2% (inactive) | 97.2 | 95.2 | 102% (inactive) | 101% (inactive) | 107% (inactive) | 99.7 | 109
CC(C)C(=O)NC(c1cccs1)c1cc([N+](=O)[O-])c2cccnc2c1O (centres undefined) | 95.8% (inactive) | 95.2 | 95.8 | 101% (inactive) | 99.1 | 99.4 | 94.7% (inactive) | 101% (inactive) | 98.8% (inactive) | 101 | 99.3
CCOc1ccc(C(Nc2cccnc2)c2cc(Cl)c3cccnc3c2O)cc1 (centres undefined) | 99.6% (inactive) | 104 | 95.6 | 164% (active) | 144 | 170 | 122% (inactive) | 93.9% (inactive) | 101% (inactive) | 108 | 94.9
Cc1ccc(N(C(=O)CCCC(=O)Nc2ccccn2)C(C(=O)NC2CCCC2)c2ccc(O)cc2)cc1C (centres undefined) | 98.4% (inactive) | 99 | 99.8 | 98.7% (inactive) | 98.7 | 98.3 | 117% (inactive) | 111% (inactive) | 111% (inactive) | 108 | 112
Cc1cc(=O)n(-c2ccc3ccccc3n2)[nH]1 | 106% (inactive) | 109 | 103 | 115% (inactive) | 120 | 116 | 102% (inactive) | 99.6% (inactive) | 112% (inactive) | 114 | 107
O=[N+]([O-])c1cc(C(F)(F)F)ccc1NCCc1ccccn1 | 98.8% (inactive) | 99.3 | 99.7 | 96.5% (inactive) | 92.2 | 96.5 | 102% (inactive) | 98.9% (inactive) | 106% (inactive) | 106 | 106
Cc1ccccc1N1C(=O)CC(Sc2nnc(-c3ccccc3)o2)C1=O (centres undefined) | 94.6% (inactive) | 92.2 | 93.2 | 102% (inactive) | 101 | 103 | 103% (inactive) | 102% (inactive) | 97.3% (inactive) | 97.4 | 96.8
O=C(c1ccccc1)c1ccccc1N1C(=O)C=CC1=O | 90.5% (inactive) | 61.6 | 81.2 | 266% (active) | 156 | 263 | 156% (inactive) | 129% (inactive) | 86% (inactive) | 95.2 | 71.8
Cc1cc(C)nc(S/C=C/C(=O)c2ccccc2F)n1 | 103% (inactive) | 102 | 102 | 120% (inactive) | 119 | 123 | 107% (inactive) | 94.3% (inactive) | 95.2% (inactive) | 98.1 | 92.3
Cc1cc(NCCN2CCOCC2)n2nc(C)c(-c3ccccc3)c2n1 | 98.8% (inactive) | 99.1 | 97.4 | 100% (inactive) | 95 | 99.5 | 102% (inactive) | 95.2% (inactive) | 92.1% (inactive) | 94.6 | 91
CCOc1ccccc1-c1noc(CCC(=O)Nc2cccnc2)n1 | 98.4% (inactive) | 99 | 99.2 | 107% (inactive) | 105 | 110 | 111% (inactive) | 106% (inactive) | 110% (inactive) | 108 | 112
O=S(=O)(c1ccc(-c2ccccc2)cc1)N1CCOCC1 | 96.7% (inactive) | 96.1 | 94.8 | 97.7% (inactive) | 97.5 | 97.4 | 103% (inactive) | 99.5% (inactive) | 95.8% (inactive) | 95.8 | 93.8
